For data set [1], the system named is Hepatitis C virus. Briefly: Antiviral activity against HCV assessed as inhibition of viral subgenomic RNA replication in human HuH7 cells by replicon assay in presence of 10% fetal calf serum. It counts as functional, organism-based, Hepacivirus hominis. Particulars: Huh-7.
Data set [2] can be described thus: Inhibition of HCV BK NS5B polymerase deltaC21 mutant. It counts as single protein, NS5B polymerase (HCV isolate BK). The method in brief: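 Purified NS5B enzyme (BK strain, C-terminal 21-residue truncation) assayed for polymerase activity on heterogeneous template RNA, following a modified version of a previously published procedure.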
Data set [3] relates to Hepatitis C virus. The data set can be described thus: Antiviral activity against HCV assessed as inhibition of viral subgenomic RNA replication in human HuH7 cells by replicon assay in presence of 50% normal human serum. It counts as functional, organism-based, Hepacivirus hominis, Huh-7.
Data set [4] relates to Hepatitis C virus. The data set can be described thus: Ratio of EC50 for HCV RNA replication in human HuH7 cells in presence of 50% normal human serum to EC50 for HCV RNA replication in human HuH7 cells in presence of 10% fetal calf serum. It counts as functional, Hepacivirus hominis, Huh-7.
In data set [5] the test system is Plasma. The data set can be described thus: Protein binding in human plasma. It counts as ADME, cell-free.

Molecules are shown by their SMILES. A value given as a limit tells only on which side of the number the result lay.

21 compounds from ChEMBL document CHEMBL1143286, “Discovery of pentacyclic compounds as potent inhibitors of hepatitis C virus NS5B RNA polymerase” (Bioorg Med Chem Lett, 2009) can be followed below.

Turning to `O=C(O)c1ccc2c(C3CCCCC3)c3n(c2c1)C[C@@H]1CCN(CCCN2CCCCC2)[C@@H]1c1ccccc1-3`, the EC50 in data set [1] is 53 nM; in data set [3] (Hepatitis C virus, Huh-7), 110 nM. The compound also returned an IC50 in data set [2] of 11 nM.

As to `COc1ccc2c(c1)[C@H]1[C@@H](CCN1CCN(C)C)Cn1c-2c(C2CCCCC2)c2ccc(C(=O)O)cc21` (stereo in doubt; 11), it took 4 nM to reach half-maximal inhibition in data set [2] (IC50). Besides, in data set [3] (huh-7), the EC50 is 49 nM.

With `CN1CC[C@H]2Cn3c(c(C4CCCCC4)c4ccc(C(=O)O)cc43)-c3ccccc3[C@H]21`, the EC50 stood at 770 nM in data set [1] and 2540 nM in data set [3] (Hepatitis C virus, Huh-7). The IC50 in data set [2] is 140 nM. Besides, the “Ratio EC50” value in data set [4] was 3.

`CN(C)CC(=O)N1CC[C@H]2Cn3c(c(C4CCCCC4)c4ccc(C(=O)O)cc43)-c3ccccc3[C@@H]21`: the half-maximal effective concentration (EC50) in data set [1] was found to be 170 nM; in data set [3] (Hepatitis C virus, Huh-7) it was 210 nM. The compound further yielded an IC50 in data set [2] of 31 nM.

As to `COc1ccc2c(c1)[C@@H]1[C@H](CCN1CCN(C)C)Cn1c-2c(C2CCCCC2)c2ccc(C(=O)O)cc21`, the EC50 in data set [1] was over 1000 nM; in data set [3] (Hepatitis C virus, Huh-7) it was over 1000 nM. In data set [2], this compound registered a concentration for half-maximal inhibition (IC50) of 312 nM.

For the compound `COc1ccc2c(c1)[C@H]1[C@@H](CCN1C(=O)CN(C)C)Cn1c-2c(C2CCCCC2)c2ccc(C(=O)O)cc21`, the EC50 is 32 nM in data set [1] and 110 nM in data set [3] (Hepatitis C virus, Huh-7). This compound also showed a half-maximal inhibitory concentration (IC50) in data set [2] of 23 nM.

Turning to `CN(C)CCCN1CC[C@H]2Cn3c(c(C4CCCCC4)c4ccc(C(=O)O)cc43)-c3ccccc3[C@@H]21`, the EC50 in data set [1] was determined as 58 nM; in data set [3] (Hepatitis C virus, Huh-7), 80 nM. In addition, the IC50 in data set [2] stood at 24 nM.

Turning to `CN1CC[C@@H]2c3ccccc3-c3c(C4CCCCC4)c4ccc(C(=O)O)cc4n3C[C@@H]21`, the EC50 worked out at 1200 nM in data set [1] and 3800 nM in data set [3] (Hepatitis C virus, Huh-7). Further, in data set [2], it took 20 nM to reach half-maximal inhibition (IC50). For the same compound, the “Ratio EC50” value in data set [4] is recorded as 3.

In data set [5], `O=C(O)c1ccc2c(C3CCCCC3)c3n(c2c1)C[C@@H]1CCN(CCN2CCCCC2)[C@H]1c1ccccc1-3` displayed an Activity of 92%. For the same compound, the 50% effective concentration (EC50) in data set [1] came out at 40 nM; in data set [3] (Hepatitis C virus, Huh-7), 220 nM. The compound also displayed an IC50 in data set [2] of 11 nM.

Regarding `CN(C)CCN1CC[C@H]2Cn3c(c(C4CCCCC4)c4ccc(C(=O)O)cc43)-c3ccccc3[C@H]21`, the EC50 turned out to be 260 nM in data set [1] and 620 nM in data set [3] (Hepatitis C virus, Huh-7). Besides, the half-maximal inhibitory concentration (IC50) in data set [2] is 30 nM.

For `CN(C)C(=O)CN1CC[C@H]2Cn3c(c(C4CCCCC4)c4ccc(C(=O)O)cc43)-c3ccccc3[C@@H]21`, the EC50 amounted to 78 nM in data set [1] and 96 nM in data set [3] (Hepatitis C virus, Huh-7). In data set [2], this compound yielded an IC50 of 17 nM.

Turning to `COc1ccc2c(c1)[C@@H]1[C@@H](CCN1CCN(C)C)Cn1c-2c(C2CCCCC2)c2ccc(C(=O)O)cc21`, the EC50 worked out at 150 nM in data set [1] and 270 nM in data set [3] (Hepatitis C virus, Huh-7). Moreover, the IC50 in data set [2] came to 21 nM.

Turning to `CN1CC[C@H]2Cn3c(c(C4CCCCC4)c4ccc(C(=O)O)cc43)-c3ccccc3[C@@H]21`, the EC50 stood at 830 nM in data set [1] and 700 nM in data set [3] (Hepatitis C virus, Huh-7). 40 nM corresponded to half-maximal inhibition in data set [2] (IC50). In addition, the “Ratio EC50” value in data set [4] stood at 1.

`CN(C)CCNC(=O)N1CC[C@H]2Cn3c(c(C4CCCCC4)c4ccc(C(=O)O)cc43)-c3ccccc3[C@@H]21`: the concentration giving a half-maximal response (EC50) amounted to 630 nM in data set [1] and 480 nM in data set [3] (Hepatitis C virus, Huh-7). The compound also returned an IC50 in data set [2] of 24 nM.

Take `CN(C)CCN1CCn2c(c(C3CCCCC3)c3ccc(C(=O)O)cc32)-c2ccccc2C1`: the EC50 in data set [1] turned out to be 140 nM; in data set [3] (Hepatitis C virus, Huh-7), 850 nM. Also, the half-inhibitory concentration (IC50) in data set [2] turned out to be 27 nM.

Regarding `COc1ccc2c(c1)[C@H]1[C@@H](CCN1CCN(C)C)Cn1c-2c(C2CCCCC2)c2ccc(C(=O)O)cc21` (stereo in doubt; 8b), the EC50 worked out at 25 nM in data set [1] and 63 nM in data set [3] (Hepatitis C virus, Huh-7). This compound also displayed an IC50 in data set [2] of 8 nM. Also, in data set [4], the “Ratio EC50” value is 2.5.

In the case of `CN(C)CCN1CCn2c(c(C3CCCCC3)c3ccc(C(=O)O)cc32)-c2ccccc21`, the half-maximal effective concentration (EC50) in data set [1] stood at 130 nM; in data set [3] (Hepatitis C virus, Huh-7), 360 nM. In data set [2], this compound displayed an IC50 of 28 nM.

In data set [5], `CN(C)CCN1CC[C@H]2Cn3c(c(C4CCCCC4)c4ccc(C(=O)O)cc43)-c3ccccc3[C@@H]21` gave an Activity of 91.5%. Besides, the 50% effective concentration (EC50) in data set [1] came to 32 nM; in data set [3] (Hepatitis C virus, Huh-7), 98 nM. The same compound gave an IC50 in data set [2] of 20 nM.

Consider `CN(C)[C@H]1C[C@H]2Cn3c(c(C4CCCCC4)c4ccc(C(=O)O)cc43)-c3ccccc3[C@H]2C1`, for which the half-maximal effective concentration (EC50) in data set [1] is 130 nM; in data set [3] (Hepatitis C virus, Huh-7), 890 nM. The compound further displayed a 50% inhibitory concentration (IC50) in data set [2] of 30 nM. For the same compound, the “Ratio EC50” value in data set [4] is on record as 7.

As for `CN(C)C(=O)Cn1c(-c2ccccc2)c(C2CCCCC2)c2ccc(C(=O)O)cc21`, the EC50 turned out to be 1540 nM in data set [1] and 9850 nM in data set [3] (Hepatitis C virus, Huh-7). Further, the IC50 in data set [2] turned out to be 430 nM.

On to `COc1ccc2c(c1)[C@H]1[C@@H](CCN1C(=O)OCCN(C)C)Cn1c-2c(C2CCCCC2)c2ccc(C(=O)O)cc21`, for which the EC50 in data set [1] worked out at 180 nM; in data set [3] (Hepatitis C virus, Huh-7), 225 nM. This compound yielded an IC50 in data set [2] of 21 nM.

For orientation: EC50 means the midpoint of the concentration-response curve. What is called IC50 is the concentration needed to halve the response being measured. A lower IC50 goes with higher potency.
